Data taken from ChEMBL document CHEMBL1687774, “Furanyl-rhodanines are unattractive drug candidates for development as inhibitors of bacterial RNA polymerase” (Antimicrob Agents Chemother, 2010).
≈ marks a conversion by molar mass, not a printed value.

Key:
[1] = system: Staphylococcus aureus; assay: Induction of membrane integrity loss in Staphylococcus aureus SH1000 at 4 times MIC after 10 mins by BacLight assay; type: functional
Summary of the method: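 Membrane integrity measured by BacLight fluorescence after S. aureus SH1000 was exposed to 4× MIC of compound for 10 min; expressed relative to the drug-free control (100%).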

[2] = system: Bacillus subtilis; assay: Inhibition of RNA biosynthesis in Bacillus subtilis 1S34 assessed as induction in biosensor yvgS promoter-luciferase reporter signal relative to untreated control; type: functional
Summary of the method: (§1)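 B. subtilis biosensor strains carry stress-responsive promoter-reporter constructs (parent 1S34). Value is the maximum reporter signal induced, as a ratio to the signal in noninduced control cultures.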

[3] = system: Escherichia coli; assay: Antibacterial activity against Escherichia coli 1411 by microdilution method; type: functional
Summary of the method: (§2)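 MICs by broth microdilution in Mueller-Hinton broth following British Society for Antimicrobial Chemotherapy guidelines; where used, polymyxin B nonapeptide (4 μg/ml) was added together with the compound.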

[4] = Inhibition of Escherichia coli RNA polymerase using Kool NC-45 universal RNA polymerase template
Summary of the method: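 In vitro E. coli RNA polymerase assay using the Kool NC-45 universal RNA polymerase template; IC50 determined.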

[5] = system: Bacillus subtilis; assay: Inhibition of Protein biosynthesis in Bacillus subtilis 1S34 assessed as induction in biosensor yheI promoter-luciferase reporter signal relative to untreated control; type: functional; summary of the method: as §1
[6] = species on record: Bos taurus; assay: Inhibition of bovine Chymotrypsin at 100 uM
Summary of the method: (§3)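 Bovine chymotrypsin and porcine malate dehydrogenase specificity screens with compound at 100 μM; percent inhibition of enzyme activity.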

[7] = system: Bacillus subtilis; assay: Inhibition of Fatty acid biosynthesis in Bacillus subtilis 1S34 assessed as induction in biosensor fabHB promoter-luciferase reporter signal relative to untreated control; type: functional; summary of the method: as §1
[8] = system: Escherichia coli; assay: Antibacterial activity against Escherichia coli 1411 by microdilution method in presence of 4 ug/ml PMBN; type: functional; summary of the method: as §2
[9] = system: Staphylococcus aureus; assay: Induction of membrane potential loss in Staphylococcus aureus SH1000 at 4 times MIC after 10 mins by DIS3 fluorescence assay; type: functional
Summary of the method: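 Membrane potential measured with the fluorescent dye DiSc3(5) after S. aureus SH1000 was exposed to 4× MIC of compound for 10 min; expressed relative to the drug-free control (100%).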

[10] = system: Bacillus subtilis; assay: Inhibition of Cell envelope biosynthesis in Bacillus subtilis 1S34 assessed as induction in biosensor ypuA promoter-luciferase reporter signal relative to untreated control; type: functional; summary of the method: as §1
[11] = system: Staphylococcus aureus; assay: Antibacterial activity against Staphylococcus aureus SH1000 by microdilution method; type: functional; summary of the method: as §2
[12] = system: Bacillus subtilis; assay: Inhibition of DNA biosynthesis in Bacillus subtilis 1S34 assessed as induction in biosensor yorB promoter-luciferase reporter signal relative to untreated control; type: functional; summary of the method: as §1
[13] = system: Escherichia coli; assay: Antibacterial activity against AcrAB-deficient Escherichia coli SM1411 by microdilution method; type: functional; summary of the method: as §2
[14] = species on record: Sus scrofa; assay: Inhibition of pig Malate dehydrogenase at 100 uM; summary of the method: as §3
[15] = system: Bacillus subtilis; assay: Antibacterial activity against Bacillus subtilis 1S34 by microdilution method; type: functional; summary of the method: as §2
[16] = species on record: Bos taurus; assay: Inhibition of bovine Chymotrypsin at 0.0472 uM
[17] = species on record: Sus scrofa; assay: Inhibition of pig Malate dehydrogenase at 0.0472 uM
[18] = system: Staphylococcus epidermidis; assay: Antibacterial activity against Staphylococcus epidermidis ATCC 11047 by microdilution method; type: functional; summary of the method: as §2

| SMILES | Activity [1] [%] | fold change (FC) [2] | MIC [3] [mg/L] | IC50 [4] [µM] | fold change (FC) [5] | inhibition [6] [%] | fold change (FC) [7] | MIC [8] [mg/L] | Activity [9] [%] | fold change (FC) [10] | MIC [11] [mg/L] | fold change (FC) [12] | MIC [13] [mg/L] | inhibition [14] [%] | MIC [15] [mg/L] | inhibition [16] [%] | inhibition [17] [%] | MIC [18] [mg/L] |
| --- | --- | --- | --- | --- | --- | --- | --- | --- | --- | --- | --- | --- | --- | --- | --- | --- | --- | --- |
| O=C(O)CCCN1C(=O)/C(=C/c2ccc(-c3cccc(Cl)c3)o2)SC1=S | 27.3 | 1 | > 128 | 16.3 | 1.2 | 96.7 | 0.9 | 16 | 43.1 | 1 | 4 (≈ 9.81 µM) | 1.1 | > 128 | 88.1 | 1 (≈ 2.45 µM) |  |  |  |
| C/C=C/C/C=C(\C)C(O)CC/C(C)=C/C=C(\C)C(=O)c1c(O)cc([C@H](C)CC/C=C/NC(=O)OC)oc1=O (some centres undefined) [CORALLOPYRONIN A] |  |  |  | 0.726 |  |  |  |  |  |  |  |  |  |  |  |  |  |  |
| O=C1NC(=S)S/C1=C\c1ccc([N+](=O)[O-])o1 | 82.8 | 1.3 | 16 (≈ 62.4 µM) | 32.2 | 1.3 | 49.4 | 1.4 | 2 | 104.8 | 1 | 4 (≈ 15.6 µM) | 8 | 16 (≈ 62.4 µM) | 99.7 | 1 (≈ 3.9 µM) |  |  |  |
| CO[C@H]1/C=C/O[C@@]2(C)Oc3c(C)c(O)c4c(O)c(c(/C=N/N5CCN(C)CC5)c(O)c4c3C2=O)NC(=O)/C(C)=C\C=C\[C@H](C)[C@H](O)[C@@H](C)[C@@H](O)[C@@H](C)[C@H](OC(C)=O)[C@@H]1C [RIFAMPIN] |  |  |  | 0.0115 |  |  |  |  |  |  |  |  |  |  |  | 7.8 | 8.3 |  |
| CO[C@H]1/C=C/O[C@@]2(C)Oc3c(C)c(O)c4c(O)c(cc(O)c4c3C2=O)NC(=O)/C(C)=C\C=C\[C@H](C)[C@H](O)[C@@H](C)[C@@H](O)[C@@H](C)[C@H](OC(C)=O)[C@@H]1C [RIFAMYCIN] |  |  |  | 0.0086 |  |  |  |  |  |  |  |  |  |  |  |  |  |  |
| C=CCN1C(=O)/C(=C/c2ccc(-c3ccc(C(=O)O)cc3)o2)SC1=S |  |  | > 256 | 37.3 |  | 67.4 |  | > 256 |  |  | > 256 |  | > 256 | 96.3 | > 256 |  |  | > 256 |
